Experimental data taken from ChEMBL document CHEMBL3351968, “Synthesis and analgesic activity of alkylated, reduced and constrained oligoheterocyclic peptidomimetic analogs of Leu-enkephalin” (Bioorg Med Chem Lett, 2014).
Square brackets hold non-standard residues; d marks the D form. Peptide text beside a SMILES is read from it. ξ: configuration not given here. NMeY = CN[C@@H](Cc1ccc(O)cc1)C(=O)O; NMeF = CN[C@@H](Cc1ccccc1)C(=O)O; ξP = O=C(O)C1CCCN1; Ava = NCCCCC(=O)O

Assays:
[1] = target: Kappa-type opioid receptor (Cavia porcellus, UniProt P41144); test: Displacement of [3H]U69593 from kappa opioid receptor in guinea pig cortices membrane by liquid scintillation counting analysis; assay type: cell membranes
Outline: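 Competitive radioligand binding at the kappa (KOR) opioid receptor with [3H]-U69,593 as tracer; affinity expressed as Ki.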

Mu-type opioid receptor = Mu-type opioid receptor (Rattus norvegicus, UniProt P33535); test: Displacement of [3H]DAMGO from mu opioid receptor in rat brain membrane by liquid scintillation counting analysis; assay type: cell membranes
Outline: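 Competitive radioligand binding at the mu (MOR) opioid receptor with [3H]-DAMGO as tracer; affinity expressed as Ki.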

Chain of Mu-type opioid receptor (P33535 whole entry): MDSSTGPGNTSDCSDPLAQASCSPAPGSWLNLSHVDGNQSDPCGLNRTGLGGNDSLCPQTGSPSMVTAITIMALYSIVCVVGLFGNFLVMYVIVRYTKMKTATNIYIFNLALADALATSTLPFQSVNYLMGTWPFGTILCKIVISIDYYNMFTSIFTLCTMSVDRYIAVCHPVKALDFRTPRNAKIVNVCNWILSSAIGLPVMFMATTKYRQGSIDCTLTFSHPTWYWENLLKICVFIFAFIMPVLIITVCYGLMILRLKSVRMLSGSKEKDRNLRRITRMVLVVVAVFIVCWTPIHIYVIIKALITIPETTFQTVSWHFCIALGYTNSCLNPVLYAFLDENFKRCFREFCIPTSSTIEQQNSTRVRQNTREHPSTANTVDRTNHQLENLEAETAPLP
Chain of Kappa-type opioid receptor (P41144 whole entry): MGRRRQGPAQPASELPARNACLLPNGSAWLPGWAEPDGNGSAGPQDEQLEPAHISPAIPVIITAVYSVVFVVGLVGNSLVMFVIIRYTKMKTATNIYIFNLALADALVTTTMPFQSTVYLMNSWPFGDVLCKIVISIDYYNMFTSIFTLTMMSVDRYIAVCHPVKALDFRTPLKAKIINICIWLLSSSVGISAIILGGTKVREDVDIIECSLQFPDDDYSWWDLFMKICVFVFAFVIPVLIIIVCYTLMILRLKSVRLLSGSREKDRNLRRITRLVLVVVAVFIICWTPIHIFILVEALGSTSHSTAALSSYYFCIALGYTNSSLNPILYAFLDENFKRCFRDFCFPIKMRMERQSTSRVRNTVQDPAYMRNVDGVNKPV

`CC(C)CC(CN)NCC(Cc1ccccc1)N(C)CCCCCNCC(N)Cc1ccc(O)cc1` (stereo not drawn) gave a Ki [1] of 1620 nM and a Ki (Mu-type opioid receptor) of 1790 nM.

`CC(C)C[C@H]1CNC(=N)N1C[C@H](Cc1ccccc1)N(C)CCN1CCN(C[C@H](Cc2ccc(O)cc2)N(C)C)C1=N` gave a Ki [1] of 11300 nM and a Ki (Mu-type opioid receptor) of 1080 nM.

Work on `CN[C@@H](Cc1ccc(O)cc1)C(=O)N1CCCC1C(=O)N(C)[C@@H](Cc1ccccc1)C(=O)N[C@@H](CC(C)C)C(N)=O` (stereo partly drawn) (H-[NMeY][ξP][NMeF]L-NH2) yielded a Ki [1] of 2030 nM and a Ki (Mu-type opioid receptor) of 2140 nM.

With `CC(C)C[C@H](NC(=O)[C@H](Cc1ccccc1)N(C)C(=O)CCCCNC(=O)[C@@H](N)Cc1ccc(O)cc1)C(N)=O` (H-Y[Ava][NMeF]L-NH2) the Ki [1] was 22500 nM and the Ki (Mu-type opioid receptor) was 38900 nM.

`CN[C@H](CNCC(=O)N(C)CCN(C)[C@H](CN[C@H](CN)CC(C)C)Cc1ccccc1)Cc1ccc(O)cc1` showed a Ki [1] of 1110 nM and a Ki (Mu-type opioid receptor) of 1500 nM.

In the case of `CC(C)C[C@H]1CNCCN1C[C@H](Cc1ccccc1)N(C)CCN(C)CCN1CCN(C)[C@@H](Cc2ccc(O)cc2)C1`, the Ki [1] is reported as 3120 nM and the Ki (Mu-type opioid receptor) is reported as 2650 nM.

Compound `CC(C)C[C@@H](CN)NC[C@H](Cc1ccccc1)N(C)C[C@@H]1CCCN1C[C@H](Cc1ccc(O)cc1)N(C)C` has a Ki [1] of 1280 nM and a Ki (Mu-type opioid receptor) of 60 nM.

In the case of `CC(C)C[C@H]1CNC(=S)N1C[C@H](Cc1ccccc1)N(C)CCN1CCN(C[C@H](Cc2ccc(O)cc2)N(C)C)C1=S`, the Ki [1] is reported as 2300 nM and the Ki (Mu-type opioid receptor) is reported as 740 nM.

`CC(C)C[C@H]1CNCCN1C[C@H](Cc1ccccc1)N(C)CCN1CCN(C[C@H](Cc2ccc(O)cc2)N(C)C)CC1` was tested, and the Ki [1] was 3430 nM and the Ki (Mu-type opioid receptor) was 1150 nM.

`CC(C)C[C@H]1CNC(=S)N1C[C@H](Cc1ccccc1)N(C)C[C@@H]1CCCN1C[C@H](Cc1ccc(O)cc1)N(C)C` was tested, and the Ki [1] was 3320 nM and the Ki (Mu-type opioid receptor) was 430 nM.

In the case of `CC(C)C[C@H]1CNC(=S)N1C[C@H](Cc1ccccc1)N(C)CCCCCN1C[C@H](Cc2ccc(O)cc2)NC1=S`, the Ki [1] is reported as 9480 nM and the Ki (Mu-type opioid receptor) is reported as 11000 nM.

`CC(C)C[C@H]1CNC(=S)N1C[C@H](Cc1ccccc1)N(C)CCN(C)CCN1C[C@H](Cc2ccc(O)cc2)N(C)C1=S` showed a Ki [1] of 3420 nM and a Ki (Mu-type opioid receptor) of 7110 nM.

Compound `CC(C)C[C@H]1CNC(=O)C(=O)N1C[C@H](Cc1ccccc1)N(C)C[C@@H]1CCCN1C[C@H](Cc1ccc(O)cc1)N(C)C` has a Ki [1] of 10600 nM and a Ki (Mu-type opioid receptor) of 250 nM.

`CC(C)C[C@H]1CNC(=O)C(=O)N1C[C@H](Cc1ccccc1)N(C)CCN(C)CCN1C[C@H](Cc2ccc(O)cc2)N(C)C(=O)C1=O` showed a Ki [1] of 94200 nM and a Ki (Mu-type opioid receptor) of 15200 nM.
